Laboratory results taken from ChEMBL document CHEMBL1134897, “C-3 Amido-indole cannabinoid receptor modulators” (Bioorg Med Chem Lett, 2002).

Legend:
Cannabinoid receptor 2 [1] = target: T1, Cannabinoid receptor 2 (Homo sapiens, UniProt P34972); test: Binding affinity against human CB2 receptor expressed in CHO cells by using WIN-55212-2 Mesylate [573H] as Radioactive tracer; assay type: cell-based
Method in brief: (§1)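 Membranes (50 µg) from CHO-K1 cells expressing human CB2 or CB1. Tracer is [5,7-3H]WIN 55,212-2 mesylate for CB2 and CP55,940 for CB1, routinely at 10 nM. Incubated with test compound in HEPES pH 7.4 buffer (EDTA, MgCl₂, 0.3% BSA) for 2 h at room temperature with shaking. Bound label is collected by filtration and counted by scintillation. Single-point values are % inhibition at […] test compound.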

Cannabinoid receptor 2 [2] = target: T1, Cannabinoid receptor 2; test: Displacement of WIN-55212-2-Mesylate [573H] from human CB2 receptor expressed in CHO cells at 100 nM; assay type: cell-based; method in brief: as §1
Cannabinoid receptor 2 [3] = target: T1, Cannabinoid receptor 2; test: Binding affinity against human Cannabinoid receptor 2 expressed in CHO cells by using WIN-55212-2 Mesylate [573H] as Radioactive tracer; assay type: cell-based
Method in brief: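 Membranes (50 µg) from CHO-K1 cells expressing human CB2 or CB1. Incubated with test compound in HEPES pH 7.4 buffer (EDTA, MgCl₂, 0.3% BSA) for 2 h at room temperature with shaking. Bound label is collected by filtration and counted by scintillation.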

Cannabinoid receptor 1 [4] = target: T2, Cannabinoid receptor 1 (Homo sapiens, UniProt P21554); test: Binding affinity against human Cannabinoid receptor 1 expressed in CHO cells by using CP-55940 as Radioactive tracer at 1 uM; assay type: cell-based
[5] = target: Cannabinoid receptor (Homo sapiens) (UniProt P34972+P21554); test: Ratio of binding affinity of the CB1 receptor to that of CB2 receptor; NT means not tested; assay type: protein assay; method in brief: as §1
Mus musculus = species on record: Mus musculus; test: Inhibition of LPS-induced nuclear factor-kappa B (NFkB) activation and TNF production in mouse; assay type: functional, organism-based
Method in brief: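 Female Balb/c mice, 6–8 weeks old, n=8 per group, received LPS (E. coli 0111:B4) at 50 ug/kg i.p. in sterile saline. Blood was taken 90 min later and serum TNF-α measured by ELISA. Compound was dosed i.v. or orally, as solutions in various vehicles, before or at the time of LPS injection.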

Cannabinoid receptor 1 [6] = target: T2, Cannabinoid receptor 1; test: Binding affinity against human Cannabinoid receptor 1 expressed in CHO cells by using CP-55940 as Radioactive tracer; assay type: cell-based

T2 sequence (P21554 whole entry): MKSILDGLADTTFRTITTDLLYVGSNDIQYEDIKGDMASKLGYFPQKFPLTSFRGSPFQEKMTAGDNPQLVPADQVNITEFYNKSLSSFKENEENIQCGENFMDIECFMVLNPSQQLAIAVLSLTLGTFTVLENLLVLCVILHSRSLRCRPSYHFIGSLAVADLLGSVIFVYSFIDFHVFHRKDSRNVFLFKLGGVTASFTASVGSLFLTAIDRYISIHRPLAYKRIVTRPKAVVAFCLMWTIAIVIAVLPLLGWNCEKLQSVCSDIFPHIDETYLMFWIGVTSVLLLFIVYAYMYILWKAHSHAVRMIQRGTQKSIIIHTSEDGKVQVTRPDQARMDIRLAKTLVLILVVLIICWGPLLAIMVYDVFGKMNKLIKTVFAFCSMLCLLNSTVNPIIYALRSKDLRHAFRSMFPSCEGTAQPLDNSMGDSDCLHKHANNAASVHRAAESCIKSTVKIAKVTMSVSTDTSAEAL
T1 sequence (P34972 whole entry): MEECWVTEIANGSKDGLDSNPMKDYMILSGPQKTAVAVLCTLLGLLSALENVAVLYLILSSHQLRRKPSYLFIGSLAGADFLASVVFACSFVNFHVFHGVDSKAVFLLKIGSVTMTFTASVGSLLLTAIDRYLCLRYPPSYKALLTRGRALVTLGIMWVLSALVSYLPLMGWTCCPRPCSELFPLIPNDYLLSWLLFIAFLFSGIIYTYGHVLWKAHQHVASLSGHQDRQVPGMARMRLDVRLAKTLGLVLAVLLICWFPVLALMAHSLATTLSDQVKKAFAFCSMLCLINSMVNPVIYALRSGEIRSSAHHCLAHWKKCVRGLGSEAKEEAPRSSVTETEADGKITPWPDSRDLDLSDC
Sequence of Cannabinoid receptor (Homo sapiens) (P21554 whole entry, looked up): as the sequence (P21554 whole entry) above
Sequence of Cannabinoid receptor (Homo sapiens) (P34972 whole entry, looked up): as the sequence (P34972 whole entry) above

Row | Compound | Ki (Cannabinoid receptor 2 [1]) [nM] | other results
1 | COc1cccc2c(C(=O)N[C@@H](Cc3ccccc3)C(C)=O)c(C)n(CCN3CCOCC3)c12 | 8 | –
2 | COc1c(Cl)ccc2c(C(=O)N[C@@H]3C4(C)CCC(C4)C3(C)C)c(C)n(CCN3CCOCC3)c12 (some centres undefined) | – | inhibition (Cannabinoid receptor 2 [2]): 15%
3 | CCc1c(C(=O)N[C@H]2C3(C)CCC(C3)C2(C)C)c2cccc(OC)c2n1CCN1CCOCC1 (some centres undefined) | 103 | –
4 | COc1cccc2c(C(=O)N[C@H](C#N)Cc3ccccc3)c(C)n(CCN3CCOCC3)c12 | – | inhibition (Cannabinoid receptor 2 [2]): 18%
5 | COc1cccc2c(C(=O)NC3C(C)(C)[C@@H]4CC[C@@]3(C)C4)c(C)n(CCN(C)C)c12 (some centres undefined) | 505 | –
6 | COc1cc(F)cc2c(C(=O)N[C@H]3C4(C)CCC(C4)C3(C)C)c(C)n(CCN3CCOCC3)c12 (some centres undefined) | 18 | –
7 | COc1cc(Cl)cc2c(C(=O)N[C@@H]3C4(C)CCC(C4)C3(C)C)c(C)n(CCN3CCOCC3)c12 (some centres undefined) | 251 | –
8 | COc1cccc2c(C(=O)N[C@@H](Cc3ccccc3)c3ccon3)c(C)n(CCN3CCOCC3)c12 | 235 | –
9 | COc1cccc2c(C(=O)N[C@@H](Cc3ccccc3)c3ccno3)c(C)n(CCN3CCOCC3)c12 | 169 | –
10 | COc1cccc2c(C(=O)NC3CC(C)(C)CCC3(C)C)c(C)n(CCN3CCOCC3)c12 (centres undefined) | 38 | –
11 | CCCCCOc1cc(/C=C/C(=O)N[C@@H](Cc2ccccc2)C(=O)OC)ccc1OC | – | Ki (Cannabinoid receptor 2 [3]): 86 nM; inhibition (Cannabinoid receptor 1 [4]): 51%; Ratio [5]: 0.59
12 | COc1cccc2c(C(=O)N[C@@H]3C4(C)CCC(C4)C3(C)C)c(C)n(CCN3CCOCC3)c12 (some centres undefined) | 41 | –
13 | COc1ccc2c(C(=O)N[C@@H]3C4(C)CCC(C4)C3(C)C)c(C)n(CCN3CCOCC3)c2c1OC (some centres undefined) | – | inhibition (Cannabinoid receptor 2 [2]): 0%
14 | COc1ccc(Cl)c2c(C(=O)N[C@@H]3C4(C)CCC(C4)C3(C)C)c(C)n(CCN3CCOCC3)c12 (some centres undefined) | – | inhibition (Cannabinoid receptor 2 [2]): 11%
15 | CCCc1c(C(=O)N[C@@H]2C3(C)CCC(C3)C2(C)C)c2cccc(OC)c2n1CCN1CCOCC1 (some centres undefined) | – | inhibition (Cannabinoid receptor 2 [2]): 6%
16 | COc1cccc2c(C(=O)NC3C4(C)CCC(C4)C3(C)C)c(C)n(CCN3CCCC3)c12 (centres undefined) | – | inhibition (Cannabinoid receptor 2 [2]): 25%
17 | Cc1c(C(=O)c2cccc3ccccc23)c2cccc3c2n1[C@H](CN1CCOCC1)CO3 [WIN-552122] | – | IC50 (Mus musculus): 8 µM
18 | COc1cccc2c(C(=O)NC3CCCC3(C)C)c(C)n(CCN3CCOCC3)c12 (centres undefined) | 205 | –
19 | COc1cccc2c(C(=O)N[C@H]3C4(C)CCC(C4)C3(C)C)c(C)n(CCN3CCOCC3)c12 (some centres undefined) | 30 | –
20 | COCCn1c(C)c(C(=O)NC2C(C)(C)[C@@H]3CC[C@@]2(C)C3)c2cccc(OC)c21 (some centres undefined) | 60 | –
21 | COc1cccc2c(C(=O)NC3C4(C)CCC(C4)C3(C)C)cn(CCN3CCOCC3)c12 (centres undefined) | 12 | –
22 | COc1ccc(Br)c2c(C(=O)N[C@@H]3C4(C)CCC(C4)C3(C)C)c(C)n(CCN3CCOCC3)c12 (some centres undefined) | – | inhibition (Cannabinoid receptor 2 [2]): 42%

Row | Compound | Ki (Cannabinoid receptor 2 [1]) [nM] | other results
23 | COc1cccc2c(C(=O)N[C@H](C)Cc3ccccc3)c(C)n(CCN3CCOCC3)c12 | 263 | –
24 | COc1cccc2c(C(=O)N[C@@H](Cc3ccccc3)C(=O)N(C)C)c(C)n(CCN3CCOCC3)c12 | – | inhibition (Cannabinoid receptor 2 [2]): 29%
25 | COc1cccc2c(C(=O)N[C@@H]3C4(C)CCC(C4)C3(C)C)cn(CCN3CCOCC3)c12 (some centres undefined) | 13 | –
26 | COc1cccc2c(C(=O)NC3CC(C)(C)CCC3(C)C)cn(CCN3CCOCC3)c12 (centres undefined) | 22 | –
27 | COc1cccc2c(C(=O)NC3C(C)(C)[C@@H]4CC[C@@]3(C)C4)c(C)n(CCCN3CCOCC3)c12 (some centres undefined) | 25 | –
28 | CNC(=O)[C@H](Cc1ccccc1)NC(=O)c1c(C)n(CCN2CCOCC2)c2c(OC)cccc12 | 294 | –
29 | COC(=O)[C@H](Cc1ccccc1)NC(=O)c1c(C)n(CCN2CCOCC2)c2ccccc12 | 250 | –
30 | COC[C@H](Cc1ccccc1)NC(=O)c1c(C)n(CCN2CCOCC2)c2c(OC)cccc12 | – | inhibition (Cannabinoid receptor 2 [2]): 6%
31 | COC(=O)[C@H](Cc1ccccc1)NC(=O)c1c(C)n(CCN2CCOCC2)c2c(OC)cccc12 | – | Ki (Cannabinoid receptor 1 [6]): 4 µM; Ki (Cannabinoid receptor 2 [3]): 8 nM; IC50 (Mus musculus): 12 µM
32 | COc1cccc2c(C(=O)N[C@@H](C)Cc3ccccc3)cn(CCN3CCOCC3)c12 | 71 | –
33 | COc1cccc2c(C(=O)N[C@@H]3C(C)(C)[C@@H]4CC[C@@]3(C)C4)c(C)n(CCN3CCCCC3)c12 | 89 | –
34 | CCCCCOc1cc(/C=C/C(=O)N[C@@H](Cc2ccc(O)cc2)C(=O)OC)ccc1OC | – | Ki (Cannabinoid receptor 1 [6]): 5.7 µM; Ki (Cannabinoid receptor 2 [3]): 120 nM
35 | COC(=O)[C@H](Cc1cccs1)NC(=O)c1c(C)n(CCN2CCOCC2)c2c(OC)cccc12 | 12 | –
36 | CCC(=O)[C@H](Cc1ccccc1)NC(=O)c1c(C)n(CCN2CCOCC2)c2c(OC)cccc12 | 24 | –
37 | COc1ccc(C#N)c2c(C(=O)N[C@@H]3C4(C)CCC(C4)C3(C)C)c(C)n(CCN3CCOCC3)c12 (some centres undefined) | – | inhibition (Cannabinoid receptor 2 [2]): 33%
38 | CC[C@H](Cc1ccccc1)NC(=O)c1c(C)n(CCN2CCOCC2)c2c(OC)cccc12 | – | inhibition (Cannabinoid receptor 2 [2]): 18%
39 | COC(=O)[C@H](Cc1cccc(Cl)c1)NC(=O)c1c(C)n(CCN2CCOCC2)c2c(OC)cccc12 | 31 | –
40 | COc1cc(OC)c2c(c1)c(C(=O)N[C@@H]1C3(C)CCC(C3)C1(C)C)c(C)n2CCN1CCOCC1 (some centres undefined) | – | inhibition (Cannabinoid receptor 2 [2]): 0%
41 | COc1cccc2c(C(=O)N[C@@H](Cc3ccccc3)c3cc[nH]n3)c(C)n(CCN3CCOCC3)c12 | – | inhibition (Cannabinoid receptor 2 [2]): 7%
42 | CO/N=C(\C)[C@H](Cc1ccccc1)NC(=O)c1c(C)n(CCN2CCOCC2)c2c(OC)cccc12 | 184 | –
43 | CCCCCn1c(C)c(C(=O)NC2C(C)(C)[C@@H]3CC[C@@]2(C)C3)c2cccc(OC)c21 (some centres undefined) | 5 | –
44 | COC(=O)[C@H](Cc1cscn1)NC(=O)c1c(C)n(CCN2CCOCC2)c2c(OC)cccc12 | 20 | –
